IC50 and inhibition data for 15 compounds are collected here from ChEMBL document CHEMBL1142785, “Synthesis of novel curcumin mimics with asymmetrical units and their anti-angiogenic activity” (Bioorg Med Chem Lett, 2005).

Converted amounts (≈) assume the structure as drawn.

One assay has as its system B16. Description: Inhibitory concentration for cytotoxic activity against B16 cell line. In kind it is functional, cell-based. Conditions: Mus musculus. The gist of the method:
(§1)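 […] cytotoxicity measured by MTT assay on B16, Vero, U87 and SiHa cells, run alongside HUVEC for selectivity comparison.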

Assay [1] in a line: Inhibitory concentration for cytotoxic activity against U87 cell line. In kind it is functional, cell-based, U-87MG ATCC. As to conditions: Homo sapiens, U-87 MG. The gist of the method:
as §1

The test system of another assay is SiHa. Description: Inhibitory concentration for cytotoxic activity against SiHa cell line. As to conditions: Homo sapiens. In kind it is functional, cell-based. The gist of the method: as §1
The subject of a further assay is Vero. Description: Inhibitory concentration for cytotoxic activity against Vero cell line. In kind it is functional, cell-based. As to conditions: Chlorocebus sabaeus. The gist of the method:
as §1

For assay [2], the system named is HUVEC. Description: Inhibitory concentration against human umbilical vein endothelial cells(HUVEC) growth. In kind it is functional, cell-based. The gist of the method: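 Human umbilical vein endothelial cell (HUVEC) proliferation assay; IC50 derived by nonlinear regression.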
Assay [3] relates to HUVEC. Description: Percentage tube formation inhibition against human umbilical vein endothelial cells(HUVEC) at a concentration of 5 ug/mL. In kind it is functional. The method in brief:
(§2)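 HUVEC tube formation with test agent at 10, 5 or 2.5 µg/mL; total tube length per field quantified by image analysis and expressed as a percentage of the untreated control.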

The test system of assay [4] is HUVEC. Description: Percentage tube formation inhibition against human umbilical vein endothelial cells(HUVEC) at a concentration of 10 ug/mL. In kind it is functional. The gist of the method: as §2
For assay [5], the system named is HUVEC. Description: Percentage tube formation inhibition against human umbilical vein endothelial cells(HUVEC) at a concentration of 2.5 ug/mL. In kind it is functional. The gist of the method:
as §2

`COc1cc(/C=C/C(=O)c2cccc(NC(=O)c3ccccc3)c2)ccc1O`: the IC50 was found to be 0.82 µg/mL (≈ 2.2 µM) in the assay with B16; 8.82 µg/mL (≈ 23.6 µM) in assay [1]; 4.57 µg/mL (≈ 12.2 µM) in the assay with SiHa; 3.47 µg/mL (≈ 9.29 µM) in the assay with Vero; 0.37 µg/mL (≈ 0.991 µM) with HUVEC [2]. This compound displayed an inhibition at 5 µg/mL in the assay on HUVEC [3] of 48%. Moreover, in the assay with HUVEC [4], the inhibition at 10 µg/mL was 69%.

For the compound `COc1cc(/C=C/C(=O)c2cccc(NC(=O)c3cccs3)c2)ccc1O`, the IC50 was determined as 6.93 µg/mL (≈ 18.3 µM) in the assay on B16; 14.7 µg/mL (≈ 38.7 µM) in assay [1]; 6.57 µg/mL (≈ 17.3 µM) with SiHa; 3.98 µg/mL (≈ 10.5 µM) in the assay with Vero; 0.38 µg/mL (≈ 1 µM) with HUVEC [2]. The compound also displayed an inhibition at 5 µg/mL in the assay with HUVEC [3] of 80%. Besides, the inhibition at 10 µg/mL in the assay with HUVEC [4] was found to be 90%. For the same compound, in the assay with HUVEC [5], 2.5 µg/mL produced 71% inhibition.

Regarding `COc1cc(/C=C/C(=O)c2cccc(NC(=O)c3ccc(Cl)cc3)c2)ccc1O`, the IC50 with B16 is 0.59 µg/mL (≈ 1.45 µM); in assay [1], more than 50 µg/mL; in the assay on SiHa, 2.3 µg/mL (≈ 5.64 µM); with Vero, 3.82 µg/mL (≈ 9.37 µM); in the assay on HUVEC [2], 0.76 µg/mL (≈ 1.86 µM). Moreover, in the assay on HUVEC [3], testing at 5 µg/mL gave an inhibition of 42%. Also, the inhibition at 10 µg/mL with HUVEC [4] was 66%.

Turning to `COC(=O)C(=O)Nc1cccc(C(=O)/C=C/c2ccc(O)c(OC)c2)c1`, the IC50 with B16 worked out at 4.41 µg/mL (≈ 12.4 µM); in assay [1], 12.2 µg/mL (≈ 34.4 µM); in the assay with SiHa, 7.71 µg/mL (≈ 21.7 µM); with Vero, 3.55 µg/mL (≈ 9.99 µM); with HUVEC [2], 1.5 µg/mL (≈ 4.22 µM). This compound returned an inhibition at 5 µg/mL with HUVEC [3] of 20%. Moreover, the inhibition at 10 µg/mL in the assay on HUVEC [4] was determined as 43%.

In the case of `CCCC(=O)Nc1cccc(C(=O)/C=C/c2ccc(O)c(OC)c2)c1`, the IC50 with B16 came to 1.43 µg/mL (≈ 4.21 µM); in assay [1], 5.56 µg/mL (≈ 16.4 µM); in the assay on SiHa, 3.94 µg/mL (≈ 11.6 µM); with Vero, 2.04 µg/mL (≈ 6.01 µM); in the assay with HUVEC [2] it was 1.27 µg/mL (≈ 3.74 µM). The compound further gave an inhibition at 5 µg/mL with HUVEC [3] of 57%. This compound returned an inhibition at 10 µg/mL in the assay with HUVEC [4] of 87%. The same compound gave an inhibition at 2.5 µg/mL in the assay with HUVEC [5] of 40%.

Turning to `COc1cc(/C=C/C(=O)c2cccc(NC(=O)C(C)C)c2)ccc1O`, the IC50 with B16 came to 1.09 µg/mL (≈ 3.21 µM); in assay [1], 8.31 µg/mL (≈ 24.5 µM); in the assay with SiHa, 5.96 µg/mL (≈ 17.6 µM); in the assay with Vero it was 3.47 µg/mL (≈ 10.2 µM); in the assay with HUVEC [2] it was 1.44 µg/mL (≈ 4.24 µM). This compound also yielded an inhibition at 5 µg/mL with HUVEC [3] of 51%. This compound registered an inhibition at 10 µg/mL in the assay on HUVEC [4] of 56%. This compound also registered an inhibition at 2.5 µg/mL with HUVEC [5] of 11%.

On to `COc1cc(/C=C/C(=O)c2cccc(NC(=O)c3c(Cl)cccc3Cl)c2)ccc1O`, for which the IC50 in the assay with B16 was 1.58 µg/mL (≈ 3.57 µM); in assay [1], 17.8 µg/mL (≈ 40.3 µM); in the assay on SiHa, 3.56 µg/mL (≈ 8.05 µM); in the assay on Vero, 2.48 µg/mL (≈ 5.61 µM); in the assay on HUVEC [2], 0.46 µg/mL (≈ 1.04 µM). For the same compound, the inhibition at 5 µg/mL in the assay on HUVEC [3] came out at 88%. In the assay with HUVEC [4], this compound yielded an inhibition at 10 µg/mL of 99%. Besides, in the assay on HUVEC [5], at 2.5 µg/mL the inhibition was 53%.

As for `COc1cc(/C=C/C(=O)c2cccc(N)c2)ccc1O`, the IC50 was found to be 11.5 µg/mL (≈ 42.6 µM) in the assay with B16; 7.71 µg/mL (≈ 28.6 µM) in assay [1]; 12.3 µg/mL (≈ 45.8 µM) with SiHa; 6.02 µg/mL (≈ 22.4 µM) with Vero; 2.87 µg/mL (≈ 10.7 µM) in the assay with HUVEC [2]. Also, the inhibition at 5 µg/mL in the assay with HUVEC [3] was found to be 50%. This compound had an inhibition at 10 µg/mL in the assay with HUVEC [4] of 90%. In the assay with HUVEC [5], this compound returned an inhibition at 2.5 µg/mL of 20%.

In the case of `COc1cc(/C=C/C(=O)c2cccc(NC(=O)c3ccco3)c2)ccc1O`, the IC50 with B16 came to 5.46 µg/mL (≈ 15 µM); in assay [1] it was 6.65 µg/mL (≈ 18.3 µM); in the assay with SiHa it was 0.76 µg/mL (≈ 2.09 µM); with Vero, 3.11 µg/mL (≈ 8.56 µM); with HUVEC [2], 0.38 µg/mL (≈ 1.05 µM). This compound also returned an inhibition at 5 µg/mL in the assay on HUVEC [3] of 82%. Also, the inhibition at 10 µg/mL with HUVEC [4] stood at 100%. In the assay with HUVEC [5], this compound gave an inhibition at 2.5 µg/mL of 61%.

Consider `COc1cc(/C=C/C(=O)c2cccc(NC(=O)c3ccc(Cl)cc3Cl)c2)ccc1O`, for which the IC50 in the assay on B16 is 12.8 µg/mL (≈ 29 µM); in assay [1], more than 50 µg/mL; with SiHa, 34.4 µg/mL (≈ 77.8 µM); in the assay with Vero, 27.2 µg/mL (≈ 61.5 µM); in the assay with HUVEC [2], 0.4 µg/mL (≈ 0.904 µM). In the assay with HUVEC [3], this compound showed an inhibition at 5 µg/mL of 51%. The compound also showed an inhibition at 10 µg/mL in the assay on HUVEC [4] of 70%. Moreover, in the assay on HUVEC [5], 2.5 µg/mL produced 29% inhibition.

On to `COc1cc(/C=C/C(=O)c2cccc(NC(=O)c3ccc(Cl)c(Cl)c3)c2)ccc1O`, for which the IC50 was 3.88 µg/mL (≈ 8.77 µM) in the assay with B16; 29.5 µg/mL (≈ 66.6 µM) in assay [1]; 25.3 µg/mL (≈ 57.2 µM) with SiHa; more than 50 µg/mL with Vero; 2.97 µg/mL (≈ 6.71 µM) with HUVEC [2]. The inhibition at 5 µg/mL with HUVEC [3] amounted to 5%. The compound also yielded an inhibition at 10 µg/mL in the assay on HUVEC [4] of 45%.

For `COc1cc(/C=C/C(=O)c2cccc(NC(=O)c3cc(Cl)cc(Cl)c3)c2)ccc1O`, the IC50 with B16 was 4.83 µg/mL (≈ 10.9 µM); in assay [1], more than 50 µg/mL; in the assay with SiHa, 17.7 µg/mL (≈ 40 µM); with Vero it was more than 50 µg/mL; in the assay on HUVEC [2], 0.75 µg/mL (≈ 1.7 µM). In addition, at 5 µg/mL the inhibition in the assay with HUVEC [3] was 51%. The compound further returned an inhibition at 10 µg/mL with HUVEC [4] of 58%. The same compound gave an inhibition at 2.5 µg/mL with HUVEC [5] of 15%.

As to `COc1cc(/C=C/C(=O)c2cccc(NC(C)=O)c2)ccc1O`, the half-maximal inhibitory concentration (IC50) in the assay on B16 was 3.62 µg/mL (≈ 11.6 µM); in assay [1], more than 50 µg/mL; in the assay with SiHa it was 15.8 µg/mL (≈ 50.6 µM); with Vero, 14.5 µg/mL (≈ 46.5 µM); in the assay on HUVEC [2] it was 7.06 µg/mL (≈ 22.7 µM). 5 µg/mL produced 15% inhibition with HUVEC [3]. In addition, the inhibition at 10 µg/mL in the assay with HUVEC [4] amounted to 32%.

For `CCOC(=O)C(=O)Nc1cccc(C(=O)/C=C/c2ccc(O)c(OC)c2)c1`, the IC50 with B16 was 7.03 µg/mL (≈ 19 µM); in assay [1], more than 50 µg/mL; with SiHa, more than 50 µg/mL; with Vero, more than 50 µg/mL; in the assay with HUVEC [2], 13.3 µg/mL (≈ 36 µM). Further, at 5 µg/mL the inhibition in the assay on HUVEC [3] was 45%. Moreover, in the assay on HUVEC [4], testing at 10 µg/mL gave an inhibition of 66%.

In turn, `COc1cc(/C=C/C(=O)CC(=O)/C=C/c2ccc(O)c(OC)c2)ccc1O` [CURCUMIN] came in with an IC50 with HUVEC [2] of 10.8 µg/mL (≈ 29.4 µM).

The IC50 is the concentration at which inhibition is half-maximal. Low readings indicate greater potency in that assay, high ones weaker potency in that assay. The term inhibition denotes the percentage by which the read-out fell short of the control. Read a high inhibition as a response far below the control.
